Shown are actives, neighbours in structure and some others; about 2.2% of the full set was active somewhere.
ARFGAP1 inhibitor – rat ARFGAP1 inhibition; Q62848; 0.26% of 360,000 active; Arfgap1-stimulated ARF1 GTP hydrolysis, GDP FP detection; inhibition, % at 16.5 µM;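 active means inhibition above a per-plate limit, mean inhibition of low control wells plus 3 SD, cut at about 25% in these data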;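 further: 0% = DMSO wells with enzyme and 100% = wells lacking Arfgap1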
Target sequence (Q62848 1-136 limits assumed): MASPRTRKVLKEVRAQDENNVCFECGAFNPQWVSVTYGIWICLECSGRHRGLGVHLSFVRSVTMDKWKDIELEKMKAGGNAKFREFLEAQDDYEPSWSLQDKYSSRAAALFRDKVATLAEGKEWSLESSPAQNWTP
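Assay system: purified rat His6-Arfgap1 residues 1-136 (GAP domain); Reagent: human Δ17 ARF1 bound to GTP; Dosing: 16.5 µM single point, 1.26% DMSO; Times: GTP hydrolysis reaction 2 h at 25 °C; Signal: FP, GDP Alexa 633 tracer displaced from anti-GDP antibody, 620/688 nm; Measure: % inhibition from polarization.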
V-ATPase pHluor – regulators of yeast V-ATPase proton transport | S. cerevisiae, pHLuorin cytosolic pH fluorescence | response, % at 10 µM | 0.37% of 350,000 active | AID 504577; in the data active means response mostly above about 7.3%, no sharp cut-off; inactive means mostly below about 5.4%; further: actives read high
CendR NRP1 mod – modulators of CendR peptide binding to human neuropilin-1; AID 602438; FAM-RPARPAR peptide binding to NRP-1, fluorescence polarization; inhibition, % at 25 µM; 0.85% of 360,000 active;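 active means inhibition or corrected inhibition above about 18%, plus a signal ratio from 0.5 to 1.5, limit read from the data, passing the limit was not always enough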
Exocytosis inh – lytic granule exocytosis inhibition; TALL-104 LAMP-1 surface exposure, flow cytometry; cells stimulated with thapsigargin and PMA; inhibition, % at 10 µM; 0.66% of 360,000 active; AID 651702;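 active means inhibition above about 55%, limit read from the data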
ASAP1 GAP inh – blocks human ASAP1-stimulated Arf1 GTP hydrolysis | GDP FP detection | inhibition, % at 16.5 µM | 0.19% of 360,000 active | AID 624377; in the data active means inhibition above about 25%;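 further: 0% = vehicle with enzyme and substrate and 100% = no enzyme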
ASAP1 GAP conf – ASAP1 inhibition confirmed. 37% of 620 active. ASAP1-stimulated Arf1 GTPase, GDP fluorescence polarization. inhibition, % at 16.5 µM. AID 624431. shares compounds with ASAP1 GAP inh;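 active means mean inhibition over triplicates exceeds the hit threshold derived for the earlier primary screening run, cut at about 25% in these data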
ARFGAP1 confirm – rat ARFGAP1 inhibition, confirmed; shares compounds with ARFGAP1 inhibitor; ARFGAP1-stimulated ARF1 GTP hydrolysis, GDP tracer FP; inhibition, % at 16.5 µM; 30% of 890 active; AID 651608;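 active means average inhibition over triplicates above the hit cutoff set in the earlier primary screen, cut at about 25% in these data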;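 further: 0% = Arfgap1 plus ARF1-GTP with DMSO and 100% = wells lacking Arfgap1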
Target sequence (Q62848 whole entry, looked up): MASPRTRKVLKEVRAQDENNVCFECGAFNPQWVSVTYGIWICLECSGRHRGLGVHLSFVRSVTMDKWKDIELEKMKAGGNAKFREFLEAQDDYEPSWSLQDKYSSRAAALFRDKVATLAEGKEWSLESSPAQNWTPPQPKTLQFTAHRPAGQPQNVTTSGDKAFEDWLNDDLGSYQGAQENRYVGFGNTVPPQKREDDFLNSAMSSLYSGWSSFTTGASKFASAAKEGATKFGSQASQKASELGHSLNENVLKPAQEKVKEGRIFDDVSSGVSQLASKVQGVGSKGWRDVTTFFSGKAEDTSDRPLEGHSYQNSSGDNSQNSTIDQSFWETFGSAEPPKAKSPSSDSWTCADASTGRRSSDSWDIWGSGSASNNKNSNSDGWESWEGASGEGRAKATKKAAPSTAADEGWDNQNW
The depositor's hits bear a star; . = not tested or not shown.

SMILES | ARFGAP1 inhibitor | V-ATPase pHluor | CendR NRP1 mod | Exocytosis inh | ASAP1 GAP inh | ASAP1 GAP conf | ARFGAP1 confirm
CC(Cc1cccs1)NC(=S)Nc1ccc(Cl)cc1 (centres undefined) | 5 | -5 | 11 | 0 | 29* | 6 | .
CCN(C(=O)COC(=O)/C=C/c1c(C)nn(-c2ccccc2)c1C)c1c(N)n(Cc2ccccc2)c(=O)[nH]c1=O | 8 | 6 | -1 | -2 | -11 | . | .
O=C(O)CCC(=O)Nc1cccc(C(=O)c2ccccc2)c1 | 7 | -3 | -4 | -3 | 5 | . | .
C/C=C(/C)C(=O)O[C@@H]1[C@H](OC(=O)C=C(C)C)c2c(ccc3ccc(=O)oc23)OC1(C)C | -1 | 1 | -5 | 1 | 26* | 3 | .
COC(=O)c1ccc(COc2ccc(/C=C(\C#N)c3nc4ccccc4[nH]3)cc2OC)o1 | 61* | -2 | -46 | -8 | 35* | 78* | 108*
CC(C)c1cc(=O)oc2c3c4c(cc12)CCCN4CCC3 | -4 | 1 | -76 | 0 | -9 | . | .
O=C(NCc1ccco1)C12CN(Cc3ccccc3)CC1C(c1cccc([N+](=O)[O-])c1)=NO2 (centres undefined) | 0 | -2 | 5 | 5 | 25* | 8 | .
O=C(N[C@H](Cc1ccccc1)C(=O)O)[C@H]1O[C@@H](n2ccc(=O)[nH]c2=O)[C@H](O)[C@@H]1O | 2 | . | . | . | 1 | . | .
Fc1ccc(Nc2cncc(-c3ccsc3)c2)cc1Cl | 29* | . | 4 | 26 | 39* | 14 | 5
CCOc1ccc(C(=O)Nc2cccc(-c3cc4ccccc4oc3=O)c2)cc1[N+](=O)[O-] | 42* | -1 | -2 | -1 | 26* | 37* | 46*
O=C(N/N=C/c1ccc(Cl)c([N+](=O)[O-])c1)c1ccc2c(c1)OCCO2 | 66* | -3 | 3 | -3 | 83* | 104* | 99*
COc1ccc(C(=O)C(C)OC(=O)c2nc3nccc(C)n3n2)cc1 (centres undefined) | -6 | -3 | -1 | 0 | 6 | . | .
CC(C)CNC(=O)C1(C)CCCN1Cc1ccccc1OC(F)F (centres undefined) | 0 | . | 6 | -2 | 0 | . | .
O=C1/C(=C\c2ccco2)NC(=S)N1c1ccccc1 | -12 | -3 | -66 | 24 | -6 | . | .
O=C(CSc1nnnn1-c1ccccc1)Nc1nsc(-c2ccc(Cl)cc2)n1 | 44* | 3 | -22 | 2 | 26* | 45* | 58*
COc1cccc(C2C(C(=O)c3ccco3)=C(O)C(=O)N2CCN(C)C)c1OC (centres undefined) | 4 | 1 | -6 | 13 | 1 | . | .
COc1cccc(OC)c1-c1nn2c(-c3cc(-c4ccccc4)n[nH]3)nnc2s1 | 130* | 2 | -3 | -12 | 129* | 167* | 182*
COc1ccc(-n2c(N)c(C(=O)NCC3CCCO3)c3nc4ccccc4nc32)c(OC)c1 (centres undefined) | 28* | 3 | -3 | 3 | 31* | 14 | 6
COc1cccc(/C=C2/Sc3ccc(C(=O)NCCN4CCCCCC4)cc3NC2=O)c1 | 29* | -3 | 5 | 35 | 31* | 36* | 37*
Cn1nc(C(C)(C)C)cc1NC(=O)C1(C)CCN1C(=O)C1(c2ccccc2)CC1 (centres undefined) | -3 | . | -1 | 8 | 25* | 0 | .
COc1ccccc1CN1Cc2ccccc2Oc2ccccc2S1(=O)=O | 2 | . | . | . | -12 | . | .
COCc1[nH]nc2c1C(c1ccc(Br)cc1)N(c1ccc(OC)cc1)C2=O (centres undefined) | -1 | . | . | . | -4 | . | .
CCOc1ccc(S(=O)(=O)Nc2cc(SCC(=O)O)c(O)c3ccccc23)cc1 | 0 | 1 | -20 | 0 | -6 | . | .
COc1ccc(/C=C2\Oc3cc(OCC(=O)N4CCC(C(=O)O)CC4)ccc3C2=O)c(OC)c1OC | 31* | 6 | -11 | 4 | 32* | 35* | 41*
O=C(Cn1cc(C(=O)C2CC2)c2ccccc21)NCC1CCCO1 (centres undefined) | -2 | 0 | 1 | 0 | 8 | . | .
SMILES | ARFGAP1 inhibitor | V-ATPase pHluor | CendR NRP1 mod | Exocytosis inh | ASAP1 GAP inh | ASAP1 GAP conf | ARFGAP1 confirm
C/C(=N\NC(=O)c1ccc(NS(=O)(=O)c2cccs2)cc1)c1cccs1 | 0 | 4 | -2 | -3 | -1 | . | .
COc1ccccc1C(=O)N1CCN(C(=O)[C@H]2O[C@@H](n3cnc(C(N)=O)n3)[C@H](O)[C@@H]2O)CC1 | 0 | . | . | . | 1 | . | .
COc1ccc(-c2cc(NC=O)c3ncc(-c4ccc(C(C)=O)cc4)n3c2)cc1OC | 28* | . | -26 | 2 | 45* | 61* | 50*
Cc1ccc(S(=O)(=O)N2CCN(C(=O)c3n[nH]c4ccccc34)CC2)cc1 | 10 | 3 | 0 | 1 | 3 | . | .
CC(=O)c1cccc(NC(=O)c2cccc3c(-c4cccnc4)coc23)c1 | 26* | . | -16 | -4 | 35* | 26* | 29*
COc1ccc(-n2nnnc2SCC(=O)c2ccc3c(c2)OCCO3)c(OC)c1 | 59* | 4 | 5 | 8 | 53* | 51* | 135*
CC(C)C1C(=O)N(Cc2cn(CCC3OCCCO3)nn2)CCS(=O)(=O)N1Cc1ccc(-c2ccc(Cl)c(Cl)c2)cc1 (centres undefined) | 11 | 0 | -20 | 39 | -10 | . | .
O=C(Nc1cccc(-c2cnc3ccccc3n2)c1)c1cccc(NC(=O)c2ccco2)c1 | 101* | 4 | -16 | 4 | 102* | 91* | 126*
Cc1cc(C(=O)COC(=O)c2n[nH]c3ccccc23)c(C)n1C | 33* | -2 | -6 | 4 | 34* | 35* | 52*
O=C(NCc1ccccc1)[C@@H]1CCCN1C(=O)[C@H]1CCCN1C(=O)c1ccc(Cl)c(Cl)c1 | -1 | . | . | . | -5 | . | .
Cc1ccccc1-c1ccc2c(c1)[C@@H]1C[C@H](N(C)C(=O)c3ccco3)[C@H]([C@H](C)O)CN1CC2 | 4 | . | . | . | 8 | . | .
CCOC(=O)/C(C#N)=C1/C=CN(Cc2ccccc2)C=N1 | -9 | 3 | -10 | 8 | 0 | . | .
O=C(Cn1cncc1-c1ccc([N+](=O)[O-])cc1)Nc1cccc2ccccc12 | 41* | 0 | -8 | -1 | 28* | 37* | 46*
O=C(C1CCN(S(=O)(=O)c2ccccc2)CC1)N1CCC1 | 12 | -3 | 16 | 1 | 0 | . | .
O=C(CC1CCCC1)N[C@H](C(=O)N1CCC[C@H]1C(=O)NC1CCCC1)C1CCCCC1 | 10 | . | . | . | -1 | . | .
CC[n+]1ccc(/C=C/c2ccc(N(C)C)cc2)c2ccccc21 | 37* | 3 | -12 | -6 | 43* | 53* | 50*
COc1ccc(C(=O)N2CCOC2CNC(=O)C(=O)NCCc2ccccc2OC)cc1 (centres undefined) | 1 | 4 | -14 | 0 | -2 | . | .
CCCCN(CC)CCCNC(=O)c1cc2c(-c3ccc(OC)c(OC)c3)nn(C)c2s1 | 27* | -4 | 0 | 30 | 34* | 72* | 74*
